Published values of several laboratories.
Lines come from different studies, so protocols differ.
Target: cGMP-dependent protein kinase 1 (PRKG1, Homo sapiens, UniProt Q13976)
One construct used (Q13976 1-671): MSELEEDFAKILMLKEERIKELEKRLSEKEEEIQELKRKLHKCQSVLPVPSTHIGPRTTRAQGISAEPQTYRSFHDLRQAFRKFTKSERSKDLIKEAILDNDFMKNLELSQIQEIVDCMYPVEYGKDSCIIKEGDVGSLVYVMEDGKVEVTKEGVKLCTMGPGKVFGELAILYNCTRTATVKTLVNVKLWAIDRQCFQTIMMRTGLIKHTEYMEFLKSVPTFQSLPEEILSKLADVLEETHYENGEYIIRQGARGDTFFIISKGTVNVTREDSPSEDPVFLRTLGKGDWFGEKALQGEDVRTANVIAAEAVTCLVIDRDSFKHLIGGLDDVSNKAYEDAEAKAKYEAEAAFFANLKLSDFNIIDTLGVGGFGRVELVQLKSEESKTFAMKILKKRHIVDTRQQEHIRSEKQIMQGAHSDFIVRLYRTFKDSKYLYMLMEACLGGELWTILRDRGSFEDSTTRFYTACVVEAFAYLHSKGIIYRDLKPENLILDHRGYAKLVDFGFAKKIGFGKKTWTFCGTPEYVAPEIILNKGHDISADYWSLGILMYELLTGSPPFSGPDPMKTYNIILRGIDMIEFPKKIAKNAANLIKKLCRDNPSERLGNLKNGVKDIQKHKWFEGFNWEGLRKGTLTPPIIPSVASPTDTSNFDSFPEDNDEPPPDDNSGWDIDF

For CC(C)(C)c1nc(-c2cccc(NS(=O)(=O)c3c(F)cccc3F)c2F)c(-c2ccnc(N)n2)s1, the remaining activity was 96% (enzyme activity, inhibitor, radiometric; 1 µM).
For Cn1nc(C(=O)NCc2ccc(C(=O)O)cc2)cc1-c1ccc2[nH]ccc2c1, the remaining binding was 100% (cell-free assay, competition with immobilised ligand; 0.1 µM).
Nc1ncnc2occ(-c3ccc(NC(=O)Nc4cc(C(F)(F)F)ccc4F)cc3)c12 gave a remaining signal of 87% (cell-free assay, inhibitor; 20 µM).
For COc1cc2ncnc(Nc3ccc(Oc4ccccc4)c(C)c3C)c2cc1OC, the inhibition was 4% (enzyme activity, inhibitor; 1 µM).
For Cc1ccc(NC(=O)c2ccc(C)c(C(F)(F)F)c2)cc1C#Cc1nn(C2CCC(O)CC2)c2ncnc(N)c12 (centres unmarked), the remaining signal was 118% (cell-free assay; 10 µM).
CN(C)c1ncnc(-c2ccc3nc(Nc4cc(CN5CCN(C(=O)CC(F)(F)F)CC5)ccn4)[nH]c3c2)c1Cl has a remaining binding of 94% (cell-free assay, competition with immobilised ligand; 1 µM).
CN1CC(Oc2cnc(C#N)cc2-c2ccn3nc(NC(=O)C4CC4)cc3c2)C1 has an inhibition of 2% (enzyme activity, inhibitor; 1 µM).
The remaining activity of COc1cc(Cl)c(C(=O)N[C@@H](CN[C@H]2CC[C@@H](N)CC2)Cc2ccc(C#N)cc2)cc1-c1ccc(CN[C@H](C)c2ccc(C)cc2)o1 is reported as 91% (enzyme activity, inhibitor; 1 µM).
CCN(CC)c1ccc(C2=NNC(=O)CC2C)cc1[N+](=O)[O-] (centres unmarked) gave a remaining activity of 83% (enzyme activity, inhibitor; 10 µM).
For CS(=O)(=O)N1CCCC(NC(=O)[C@H](CCC2CCCCC2)NC(=O)c2ccc(CNC(=O)c3cnc4ccccn34)cc2)C1 (some centres unmarked), the remaining binding was 100% (cell-free assay, competition with immobilised ligand; 0.1 µM).
For Cc1cnc(NC2CCOCC2)nc1-n1cnc(C(=O)NC(CN)c2cc(F)cc(Cl)c2)c1 (centres unmarked), the remaining activity was 100% (enzyme activity, inhibitor, radiometric; 1 µM).
For CNC(=O)c1cc(Oc2ccc(NC(=O)Nc3ccc(Cl)c(C(F)(F)F)c3)cc2)ccn1, the inhibition was -10% (enzyme activity, inhibitor; 0.3 µM).
O=C(Nc1cccnn1)N1CCC(=Cc2cccc(Oc3ccc(C(F)(F)F)cn3)c2)CC1 has a remaining binding of 100% (cell-free assay, competition with immobilised ligand; 1 µM).
Cn1cnc(Br)c1C1=CN(c2ncnc3[nH]cnc23)CCS1 has an inhibition of 97.4% (enzyme activity, inhibitor, radiometric; 2 µM).
With NS(=O)(=O)c1cc(NC(=O)Cc2ccccc2)ccc1Oc1cccc(Cl)c1 the remaining binding was 100% (cell-free assay, competition with immobilised ligand; 1 µM).
For CCOc1cc(-c2nncn2C)ccc1Nc1ncc2cc(C)nc(NCC(C)(C)C)c2n1, the inhibition was under 15% (enzyme activity, inhibitor, FRET; 1 µM).
The remaining activity of CCCOc1ccc(OC)c(F)c1C(=O)c1ccc(C(=O)N[C@@H]2CNC[C@H]2NC(=O)c2ccc3[nH]ncc3c2)cc1 is reported as 15% (enzyme activity, inhibitor; 0.1 µM).
